This is a sample that favours compounds with a hit; in the whole collection about 1.7% have one here.
proCasp3 act: procaspase-3 (human) activation; recombinant procaspase-3 D3A, Ac-DEVD-pNA absorbance 405 nm; activation, % at 8.5 µM; hit rate 0.11% among 330,000; AID 463141;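 active = activation above the mean of all tested compounds plus 3 SD, cut at about 21% in these data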;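 also: 0% = DMSO alone and 100% = DMSO wells spiked with extra 5 µM PC-3 D3A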
Target sequence (P42574 whole entry D9A/D28A/D175A): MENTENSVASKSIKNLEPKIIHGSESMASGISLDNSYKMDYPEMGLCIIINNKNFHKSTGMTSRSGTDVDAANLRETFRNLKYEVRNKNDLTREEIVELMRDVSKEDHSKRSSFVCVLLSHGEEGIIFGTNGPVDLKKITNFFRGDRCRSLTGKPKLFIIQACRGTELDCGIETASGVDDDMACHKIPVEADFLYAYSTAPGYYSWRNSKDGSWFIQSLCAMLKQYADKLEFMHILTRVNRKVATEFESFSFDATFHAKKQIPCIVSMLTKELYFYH
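assay system = Procaspase-3 D3A mutant | signal = absorbance at 405 nm, 0 and 120 min | times = 1 h preincubation plus 2 h reaction at 25 °C | repeats = single replicate | read-out = % activation between DMSO and enzyme-spiked controls | medium = Zinc-free HEPES saline buffer with Triton X-100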
PolyA inh: yeast polyadenylation inhibition | hit rate 0.02% among 300,000 | S. cerevisiae SKY197-pL101 polyadenylation reporter, beta-gal luminescence; efflux-impaired pdr1/pdr3 knockout yeast; score 100 = 6 SD above DMSO | activity score, % at 12 µM;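 active = lowest replicate activity score at least 50, where 100 means six control SD above control mean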;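 also: yeast exposed to compound for 9 h at 30 °C; higher score means more reporter readthrough which indicates perturbed polyadenylation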
IMP-1 inhibitor: inhibitors of Pseudomonas aeruginosa IMP-1 metallo-beta-lactamase; purified IMP-1, nitrocefin hydrolysis, epi-absorbance fluorescence; inhibition, % at 5.6 µM; AID 1556; hit rate 0.45% among 290,000;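 active = inhibition above the mean plus 3 SD of all compounds in the same screening run, cut at about 4.5% in these data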;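 also: 0% = IMP-1 with DMSO and 100% = DMSO wells lacking enzyme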
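Test system: recombinant IMP-1 enzyme, purified / Medium: HEPES buffer pH 7.1 with ZnSO4 and Brij 35 / Doses: single dose, 5.6 µM / Times: 25 °C, 15 min preincubation, 25 min reaction / Detection: Epi-absorbance via hydrolysed-nitrocefin quenching of white-plate fluorescence, 480/530 nm, EDTA stop / Evaluation: percent inhibition from optical density relative to buffer-blank wells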
VIM-2 inhibitor: inhibitors of Pseudomonas aeruginosa VIM-2 metallo-beta-lactamase; hit rate 0.89% among 290,000; AID 1527; purified VIM-2, nitrocefin hydrolysis, epi-absorbance fluorescence; inhibition, % at 5.6 µM;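 active = inhibition above the mean of all tested compounds plus 3 SD, cutoff set per screening run, cut at about 7.5% in these data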;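 also: red hydrolysis product quenches plate fluorescence so inhibitors raise well fluorescence; 0% = enzyme with DMSO and 100% = DMSO without enzyme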
procasp7 counter: counter-screen for procaspase-3 activators: activators of human procaspase-7; recombinant procaspase-7, Ac-DEVD-pNA absorbance 405 nm; D23A/D198A/D206A triple mutant, cannot self-cleave; scale: DMSO 0, 5 µM enzyme 100; hit rate 0.093% among 330,000; activation, % at 8.5 µM;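 active = percent activation above the screen-wide mean plus 3 SD, cut at about 25% in these data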
Target sequence (P55210 whole entry D23A/D198A/D206A): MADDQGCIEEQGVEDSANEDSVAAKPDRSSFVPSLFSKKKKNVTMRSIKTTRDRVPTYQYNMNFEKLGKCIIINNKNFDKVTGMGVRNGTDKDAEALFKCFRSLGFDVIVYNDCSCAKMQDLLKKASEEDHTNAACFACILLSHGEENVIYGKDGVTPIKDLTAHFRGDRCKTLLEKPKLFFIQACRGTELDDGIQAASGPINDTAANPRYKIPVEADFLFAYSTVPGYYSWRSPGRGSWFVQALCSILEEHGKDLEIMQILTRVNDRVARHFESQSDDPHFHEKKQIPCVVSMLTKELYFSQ
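Material: Procaspase-7 triple mutant (PC-7 D3A) | Quantity: 2 µM procaspase-7 mutant as dispensed | Reagent: DEVD-pNA substrate | Times: 1 h preincubation, 2 h reaction | Technique: 405 nm absorbance of p-nitroaniline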
Neddylation inh: cullin neddylation inhibition | TR-FRET cullin neddylation, biochemical | calls only at 25 µM | hit rate 0.58% among 360,000 | AID 651699 | P61081+Q13564; in the data active = inhibition above about 36%
* hit, by the source's call; i = inactive; · = not tested or not shown; + = active, no number.

SMILES | proCasp3 act | PolyA inh | IMP-1 inhibitor | VIM-2 inhibitor | procasp7 counter | Neddylation inh
CCCn1cc(SCC(=O)NCc2ccco2)c2ccccc21 | 3 | -25 | 2 | 0 | -5 | i
CCP(=O)(CC)C(C)(C)CP(=O)(c1ccccc1)c1ccccc1 | 11 | 6 | -4 | 0 | -9 | i
COc1cccc(CN(C(=O)Cc2c[nH]c3ccccc23)C(C(=O)NC2CCCCC2)c2ccc(C)o2)c1 (stereo unspecified) | 0 | -14 | 22* | -2 | -6 | i
O=C(c1cc(Cl)nc2ccccc12)N1CCN(S(=O)(=O)c2ccccc2[N+](=O)[O-])CC1 | 4 | -17 | 4.5* | -1 | -9 | i
CCCn1c(-c2ccncc2)n[nH]c1=S | -3 | 8 | 0 | 3 | 1 | i
CN1CCN(c2ccc(NC(=S)NC(=O)c3cccc4c(Cl)cccc34)cc2)CC1 | 4 | -4 | -2 | 8.3* | 4 | i
CCCC(=O)N1CCN(c2ccc(NC(=O)c3sc4ccccc4c3Cl)cc2)CC1 | 0 | 7 | -2 | -4 | 7 | i
O=C1[C@@H](Oc2ccccc2)[C@@H](c2cccnc2)N1c1ccccc1 | -3 | · | · | · | 4 | i
Cc1[nH]n(-c2ccccc2)c(=O)c1N=Nc1ccc(C(=O)O)cc1 | -5 | -29 | -4 | 2 | 4 | i
Cc1ccc2nc3c(c(Nc4ccccc4)c2c1)CCC3 | -1 | 5 | 0 | 5 | 6 | i
COc1ccc(OC)c(NC(=O)Nc2ccc(O)c3ccccc23)c1 | -25 | 0 | · | · | -26 | +
Cc1ccc(C(=O)O)cc1N1C(=O)c2cccc3c([N+](=O)[O-])ccc(c23)C1=O | 0 | 6 | 6.1* | 1 | -3 | i
COc1ccc(C(=O)Nc2ccccc2-c2ccccc2)cc1Cl | 4 | -18 | 5.2* | -1 | -9 | i
CCCC(c1c(C)n(C)n(-c2ccccc2)c1=O)c1c(C)n(C)n(-c2ccccc2)c1=O | -2 | 25 | -1 | -3 | -4 | i
Oc1c(CN2CCCCC2)cc(COCc2ccccc2)c2cccnc12 | -8 | -22 | -2 | 12* | -5 | i
Clc1ccccc1NCSC1=NCCS1 | · | · | · | · | · | i
COc1ccc(Cn2c(=N)c(C(=O)NCC3CCCO3)cc3c(=O)n4ccccc4nc32)cc1 (stereo unspecified) | -6 | -1 | -3 | 9.2* | -6 | i
COc1ccc(N2CCN(C(=O)CN3C(=O)NC(C)(C4CC4)C3=O)CC2)cc1 (stereo unspecified) | 3 | · | · | · | 18 | i
CCC(=O)N1CCN(c2ccc(NC(=O)COc3ccccc3Cl)cc2)CC1 | -4 | -8 | 1 | -3 | 1 | i
CCOc1ccc2nc(NC(=O)Cn3[nH]c(=O)c4ccccc4c3=O)sc2c1 | 4 | 5 | -2 | -5 | 5 | i
O=C(NCCc1cccs1)c1ccc(CS(=O)Cc2ccc(Cl)cc2)o1 (stereo unspecified) | -4 | 6 | -3 | -2 | 3 | i
Cc1ccnc2nc(C(=O)OCC(=O)Nc3ccc4c(c3)OC(F)(F)O4)nn12 | 1 | -7 | 4.7* | 1 | 8 | i
Cc1cc(C)c2c(N)c3cccc(C)c3nc2n1 | -6 | 16 | -1 | 18* | -1 | ·
CC1(C)Cc2c(sc3nc(-c4ccccc4)n(N)c(=O)c23)CO1 | -2 | -8 | -1 | -1 | -4 | i
CCN(c1ccc2c(c1)OCO2)S(=O)(=O)c1cc(Br)cc2c1N(C(C)=O)CC2 | 5 | -10 | 7.4* | -3 | 4 | i
SMILES | proCasp3 act | PolyA inh | IMP-1 inhibitor | VIM-2 inhibitor | procasp7 counter | Neddylation inh
Cn1c2ccccc2c2ccc3c(c21)C(=O)C=CC3=O | · | · | · | · | · | i
CN(/N=C/c1cc([N+](=O)[O-])ccc1O)c1ccccc1 | -3 | 16 | -3 | -2 | -5 | i
COC(=O)c1cc(S(=O)(=O)NCCc2ccc(SC)cc2)c[nH]1 | -7 | -5 | 34* | -1 | 4 | i
COc1ccc2nc3cccc(OC)c3nc2c1 | -9 | -6 | 0 | 7.7* | -2 | i
Cc1cccc(-n2cnc(C(=O)O)c2)n1 | 3 | -10 | -1 | 9.7* | 9 | i
COC(=O)c1ccc(NC(=O)c2ccc(F)cc2)o1 | -13 | -1 | -2 | -2 | -2 | i
CCCc1cc(=O)[nH]c(SCC(=O)c2cc(C)n(CC(F)(F)F)c2C)n1 | 6 | 0 | -3 | -3 | 8 | i
Cc1ccc(NC(=O)CSc2nc3ccccc3nc2N2CCCC2)cc1 | 40* | 20 | -3 | -2 | -2 | i
CCOC(=O)C(C)Sc1nc(-c2ccco2)cc(C(F)(F)F)c1C#N (stereo unspecified) | -13 | -27 | -2 | -3 | -24 | +
S=c1[nH]nc(-c2ccccc2Cl)n1Cc1ccccc1 | -25 | 2 | -3 | 1 | -12 | i
Cc1sc2nc3ccc(NCc4ccco4)nn3c(=O)c2c1C | -18 | -6 | 6.2* | 4 | -31 | +
Cc1ccc(C)c2nc3sc(C(=O)O)cc3cc12 | 3 | -2 | -4 | 9.6* | 7 | i
Cc1ccc(C)c(-n2c(-c3cccnc3)n[nH]c2=S)c1 | -3 | 12 | -3 | -1 | -2 | i
Cc1ccc2c(c1C)NC(C)CC2C (stereo unspecified) | -5 | -4 | 5.0* | 2 | -2 | i
CCCCc1c(C)c(C#N)c2nc3ccccc3n2c1NCCN(C)C | · | -10 | -2 | 3 | · | ·
CC(C)COC(=O)c1cc(-c2ccc(/C=N/n3cnnc3)o2)ccc1Cl | -6 | -1 | -4 | 1 | -5 | i
Cc1ccc(S(=O)(=O)N2CCC(=O)N2)cc1 | -12 | 1 | 0 | 8.6* | -5 | i
Cc1ccc2[nH]c(C(=O)O)c(-c3ccccc3)c2c1 | -1 | -4 | 3 | 9.9* | 6 | i
O=[N+]([O-])c1cc2oc3c(c2c(C=NCc2ccccc2)c1O)CCCC3 | 6 | -37 | 1 | -4 | -5 | i
CN(C)c1ccc(/C=N/NC(=S)NCc2ccccc2)cc1 | 90* | -16 | -4 | -3 | 32* | ·

Screens from PubChem.
